According to ChEMBL document CHEMBL1128395, “Design and synthesis of novel inhibitors of HIV-1 reverse transcriptase” (J Med Chem, 1995):

Tests used:
[1] = target: Human immunodeficiency virus type 1 reverse transcriptase (Human immunodeficiency virus 1, UniProt Q72547); test: Inhibitory activity against HIV-1 Reverse transcriptase
Method in brief: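 Cell-free HIV-1 reverse transcriptase inhibition assay, with TIBO and BI-RG-587 run as reference inhibitors. IC50 is the inhibitor concentration giving 50% enzyme inhibition, taken as the mean of at least two independent assays.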

MT4 = test: Compound was evaluated for effective concentration required to achieve 50% protection of MT-4 cells against cytopathic effect of HIV-1; format: functional, cell-based; details: Homo sapiens

IC50 [1] [µM] | SMILES | EC50 (MT4) [µM]
50.2 | CCOCn1c2c(c(=O)[nH]c1=O)CNc1ccccc1S2 | –
> 100 | O=c1[nH]c(=O)n(COCCO)c2c1CNc1ccccc1S2 | –
0.64 | CCOCCOCn1c2c(c(=O)[nH]c1=O)CNc1ccccc1S2 | –
11.5 | CC(=O)OCCOCn1c2c(c(=O)[nH]c1=O)CNc1ccccc1S2 | –

Continued, compound first:

SMILES | IC50 [1] [µM] | EC50 (MT4) [µM]
O=c1[nH]c2c(c(=O)[nH]1)CNc1ccccc1S2 [PYRIMIDOBENZOTHIAZEPINE] | > 100 | –
CC(=O)OCCOCn1c2c(c(=O)[nH]c1=O)C(c1ccccc1)Nc1ccccc1S2 (configuration not stated) | > 100 | –
O=c1[nH]c(=O)n(COCCO)c2c1C(c1ccccc1)Nc1ccccc1S2 (configuration not stated) | > 100 | –
CC(=O)OCCOCn1c2c(c(=O)n(C)c1=O)CNc1ccccc1S2 | > 100 | –
CC(=O)OCCOCn1c2c(c(=O)[nH]c1=O)C(=O)Nc1ccccc1S2 | > 100 | –
O=c1[nH]c(=O)n(COCCO)c2c1C(c1ccc([N+](=O)[O-])cc1)Nc1ccccc1S2 (configuration not stated) | > 100 | –
CC(=O)OCCOCn1c2c(c(=O)[nH]c1=O)CN(C)c1ccccc1S2 | 14.7 | –
Cc1c(O)nc(O)nc1Sc1ccccc1 | – | > 250
